The format of data set [1] is in vivo.
For data set [2] the following is noted: monotherapy; cited from earlier work.
Data set [3] deals with HPV-negative head and neck cancer cell lines. Conditions: cited from earlier work.
The subject of another data set is Akt. Conditions: compared with erlotinib or SAHA alone; cited from earlier work.
The test system of the next data set is locally advanced HNSCC. The data set can be described thus: Response evaluation. In kind it is in vivo, human. In outline: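 Test compound was infused IV over 1 h, Mon/Wed/Fri, for one week before radiation and then through weeks 1–7. Cisplatin 100 mg/m2 was given on days 2, 23 and 44 (adjustable to 40 mg/m2/week), never on the same day. IMRT delivered 70 Gy in 2 Gy daily fractions to gross disease and 56 Gy in 1.6 Gy fractions to the elective neck. Response was scored by RECIST 1.1 plus site-investigator overall assessment from imaging, PET/CT 12 weeks post-therapy, examination and histology.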

A further data set concerns EGFR. The data set can be described thus: IHC of phosphorylated EGFR in paired tumor biopsies. In kind it is in vivo, human. Conditions: 2 pairs, 275 mg/m^2. In outline: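 Post-dose tumour biopsies were taken 60±30 min after the end of a 1-h IV infusion of test compound on day −5 or −3, and paired with pre-treatment archival tumour. Staining was done on 5-μm paraffin sections. Antigen retrieval used 10mM Tris, 1mM EDTA, 0.05% Tween 20, pH 9.0, at 95°C for 10 min then 90°C for 5 min. Primary antibody was anti-pEGFR Y1068.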

Data set [4] is described as follows: Plasma pharmacokinetics of CUDC-101 and metabolite in patients. In kind it is in vivo, human. The settings on record: for AUC(0-t) / Cmax / Tmax / Vd / clearance / half-life: human, iv.

Structures are written as SMILES.

The AUC(0-t) is the area under the concentration-time curve up to a stated or last time point. As usually defined, the Cmax is the maximum level reached in the sampled fluid or tissue. In general, Tmax refers to the time from dosing to the highest level. The Vd is a proportionality between amount in the body and measured concentration, not a real space. For orientation: clearance means the volume of plasma or blood freed of the substance per unit of time. The term half-life denotes the time needed for the level to fall by half in the phase considered.

Regarding `C#Cc1cccc(Nc2ncnc3cc(OC)c(OCCCCCCC(=O)NO)cc23)c1` [CUDC-101, 7-(4-(3-ethylnylphenylamino)-7-methoxyquinazolin-6-yloxy)-N-hydroxyheptanamide], the “Single adverse event (discontinuation) at dose level 1” value in data set [1] (human, in vivo, 1 week) was “grade 2 joint pain and myalgia”. The “Patients who experienced a serious adverse event (SAE)” value in data set [1] (human, in vivo, 8 weeks) came to 7. Also, in data set [1] (in vivo), the “Patients who experienced at least one AE” value is reported as “All patients” and the “Patients with an SAE considered related to any agent” value was “Five”. Moreover, the “MTD as a single agent” value in data set [2] is on record as 275 mg/m^2. Also, the “Activity in HPV-negative head and neck cancer cell lines” value in data set [3] is on record as “has activity”. Besides, the “Phosphorylation of Akt” value with Akt is “reduced phosphorylation of Akt”. For the same compound, the “Post-treatment clinical assessment: stable, patients (%)” value in the data set with locally advanced HNSCC (11 patients, combination with cisplatin and radiation) is 4 (37%). The compound further gave a Patients progression free in the data set on locally advanced HNSCC (median of 1.47 (0.68 – 2.3) years of follow-up) of 90%. Besides, in the data set with EGFR, the “Phosphorylation of EGFR (Y1068 and Y1173) in tumor biopsies” value was “trend of EGFR inhibition”. For the same compound, the “Dose dependent increase in exposure or peak concentration” value in data set [4] (225 vs 275 mg/m^2) is recorded as “no clear dose dependent increase”. Also, the “Accumulation with this dosing regimen” value in data set [4] (IV 3 times per week, days −7 to 43) is on record as “low probability of accumulation”. Further, in data set [4] (plasma, 225 mg/m2), the AUC(0-t) was 9920 ng·h/mL, the Cmax stood at 13100 ng/mL, the Tmax stood at 0.542 h and the Vd amounted to 26.6 L. Besides, in data set [4] (plasma, 225 mg/m2), the clearance is 938 mL/min and the half-life was 2.83 h. In addition, in data set [4] (plasma, 225 mg/m^2), the area under the curve AUC(0-t) is 7110 ng·h/mL, the Cmax was found to be 8890 ng/mL, the Tmax stood at 1.25 h and the Vd was 54.4 L. For the same compound, in data set [4] (plasma, 225 mg/m^2), the clearance is 895 mL/min and the half-life is 3.91 h. Besides, in data set [4] (plasma, 275 mg/m2), the area under the curve AUC(0-t) came out at 8000 ng·h/mL, the peak concentration (Cmax) worked out at 7890 ng/mL, the Tmax came out at 0.5 h and the Vd is 42.3 L. In data set [4] (plasma, 275 mg/m2), the clearance was 1060 mL/min and the half-life was 2.88 h. In data set [4] (plasma, 275 mg/m^2), the AUC(0-t) was 7770 ng·h/mL, the highest concentration (Cmax) is 7820 ng/mL, the Tmax is 0.742 h and the Vd is 76 L. In data set [4] (plasma, 275 mg/m^2), the clearance is 1020 mL/min and the half-life is 6.41 h. Further, the “Peak concentrations and exposure between days −7 and 43” value in data set [4] (plasma, IV 3 times per week) is “similar”. In addition, the “Exposure to the parent compound compared to its metabolite” value in data set [4] (plasma, all subjects) was “greater in all subjects”.

As to `N.N.[Cl][Pt][Cl]` [Cisplatin, reference compound], the “SAE: Failure to thrive” value in data set [1] (Dose Level 1, 225 mg/m^2 CUDC-101, agent Cisplatin/Radiation) was 1 (25%).

The record behind these values is article PMC6607903 (Clinical cancer research : an official journal of the …, 2015).
